# From ChEMBL document CHEMBL1151832, “Structure elucidation at the nanomole scale. 1. Trisoxazole macrolides and thiazole-containing cyclic peptides from the nudibranch Hexabranchus sanguineus” (2009)
# Activity calls are given as the source filed them. No cut-off for these calls is given here.
# What was measured:
# Cryptococcus neoformans = assay: Antifungal activity against Cryptococcus neoformans var. grubii clinical isolate by broth microdilution method; format: functional
# Procedure, shortened: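 Clinical isolate maintained on Sabouraud dextrose agar, 30 °C, 48 h. Susceptibility by NCCLS broth microdilution in RPMI-1640 with 0.165 M MOPS (pH 7.0), using 2-fold dilutions from DMSO stocks spanning 0.062–64 µg/mL final (amphotericin B control 0.0078–8 µg/mL). Replicate wells per run; OD 600 nm read-out; MIC endpoint is the lowest concentration with complete (≥90%) inhibition.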
# Candida albicans [1] = assay: Antifungal activity against Candida albicans ATCC 14503 by broth microdilution method; format: functional
# Procedure, shortened: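 C. albicans reference strain grown on Sabouraud dextrose agar at 30 °C for 24 h. NCCLS broth microdilution: 2-fold serial dilutions from DMSO stocks in RPMI-1640 buffered to pH 7.0 with 0.165 M MOPS. Final concentrations 0.062–64 µg/mL; amphotericin B control 0.0078–8 µg/mL. Tested in replicate; growth read as OD 600 nm; MIC = lowest concentration giving ≥90% growth inhibition.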
# Nakaseomyces glabratus = assay: Antifungal activity against Candida glabrata clinical isolate by broth microdilution method; format: functional
# Procedure, shortened: (§1)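 Isolates were maintained on Sabouraud dextrose agar at 30 °C, for 24 h (Candida) or 48 h (C. neoformans). Testing followed the NCCLS broth microdilution method, using 2-fold serial dilutions from DMSO stocks in RPMI-1640 buffered to pH 7.0 with 0.165 M MOPS. Final concentrations were 0.062–64 µg/mL, with amphotericin B as positive control. Replicates were run, and growth was read by OD600. MIC was the lowest concentration giving ≥90% inhibition.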
# Cryptococcus gattii = assay: Antifungal activity against Cryptococcus neoformans var. gattii clinical isolate by broth microdilution method; format: functional, organism-based; details: Cryptococcus bacillisporus; procedure, shortened: as §1
# Candida albicans [2] = assay: Antifungal activity against fluconazole-resistant Candida albicans isolate UCDFR1 by broth microdilution method; format: functional, organism-based; procedure, shortened: as §1
# Candida albicans [3] = assay: Antifungal activity against fluconazole-resistant Candida albicans isolate 96-489 by broth microdilution method
# Pichia kudriavzevii = assay: Antifungal activity against fluconazole-resistant Candida krusei clinical isolate by broth microdilution method; format: functional, organism-based; procedure, shortened: as §1
Structure (SMILES),MIC (Cryptococcus neoformans),MIC (Candida albicans [1]),MIC (Nakaseomyces glabratus),MIC (Cryptococcus gattii),MIC (Candida albicans [2]),MIC (Candida albicans [3]),MIC (Pichia kudriavzevii)
CO[C@H]([C@H](C)/C=C/N(C)C=O)[C@@H](C)C(=O)CC[C@H](C)[C@H](C[C@@H]1OC(=O)C[C@@H](O)CCC[C@H](O)[C@H](C)[C@H](OC)c2coc(n2)-c2coc(n2)-c2coc(n2)/C=C/CC[C@H]1C)OC,0.5 µg/mL,0.25 µg/mL,0.125 µg/mL,–,–,–,–
CO[C@H]([C@H](C)/C=C/N(C)C=O)[C@@H](C)C(=O)CC[C@H](C)[C@H](C[C@@H]1OC(=O)C[C@@H](OC(N)=O)C[C@H](C)C[C@H](O)[C@H](C)[C@@H](OC)c2coc(n2)-c2coc(n2)-c2coc(n2)/C=C/C[C@H](O)[C@H]1C)OC [KABIRAMIDE B],1 µg/mL,0.5 µg/mL,0.5 µg/mL,–,–,–,–
CO[C@H]([C@H](C)/C=C/N(C)C=O)[C@@H](C)C(=O)CC[C@H](C)[C@H](C[C@@H]1OC(=O)C[C@@H](OC(N)=O)C[C@H](C)C[C@H](O)[C@H](C)[C@@H](O)c2coc(n2)-c2coc(n2)-c2coc(n2)/C=C/C[C@H](O)[C@H]1C)OC [9-O-DESMETHYL KABIRAMIDE B],2 µg/mL,2 µg/mL,1 µg/mL,inactive,inactive,inactive,inactive
C[C@@H]1[C@H](O)[C@@H](C)/C=C/C=C/C=C/C=C/C=C/C=C/C=C/[C@H](O[C@@H]2O[C@H](C)[C@@H](O)[C@H](N)[C@@H]2O)C[C@@H]2O[C@](O)(C[C@@H](O)C[C@@H](O)[C@H](O)CC[C@@H](O)C[C@@H](O)CC(=O)O[C@H]1C)C[C@H](O)[C@H]2C(=O)O [AMPHOTERICIN B],0.016 µg/mL,0.016 µg/mL,0.25 µg/mL,–,–,–,–
CO[C@H]([C@H](C)/C=C/N(C)C=O)[C@@H](C)C(=O)CC[C@H](C)[C@H](C[C@@H]1OC(=O)C[C@@H](OC(N)=O)C[C@H](C)C[C@H](O)[C@H](C)[C@@H](OC)c2coc(n2)-c2coc(n2)-c2coc(n2)/C=C/C[C@H](OC)[C@H]1C)OC [KABIRAMIDE C],0.125 µg/mL,0.016 µg/mL,0.25 µg/mL,Active,Active,Active,Active
